Data set [1] in a line: Partition coefficient (logP). To be noted: octanol/water. The format is physicochemical.
For another data set, the species on record is Homo sapiens. As to the kind of experiment: In vitro inhibitory activity was evaluated against human squalence epoxidase. The format is functional. The method, boiled down: (§1)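 Source of enzyme: dog or rat liver microsomes, or HepG2 cell homogenate for human, solubilized in 2% Triton X-100. Each was incubated with AMO-1680, FAD, NADPH, EDTA, [³H]squalene and drug for 90 min at 37 °C. The reaction was stopped with ethanolic KOH. Non-saponifiable lipids were separated by silica TLC and 2,3-oxidosqualene radioactivity was counted to give IC50.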

The species named for data set [2] is Canis familiaris. Put plainly: In vitro inhibitory activity was evaluated against dog squalence epoxidase. The format is functional, Canis lupus familiaris. In outline: as §1
Data set [3] can be described thus: Compound was evaluated for maximum time(Tmax) in suspension of 0.5% methylcellulose at a dose of 10 mg/kg in rat. On the set-up: dose 10 mg/kg. To be noted: in vivo. The data set is classed as ADME, organism-based. The method, boiled down: (§2)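 Rats dosed orally with a single 10 mg/kg dose, given as a suspension in 0.5% methylcellulose. Plasma was sampled to derive Cmax, Tmax, AUC over 0–8 h and bioavailability.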

Data set [4] is described as follows: Compound was evaluated for maximum concentration (Cmax) in suspension of 0.5% methylcellulose at a dose of 10 mg/kg in rat. As to conditions: in vivo. On the set-up: dose 10 mg/kg. The format is ADME, organism-based. In outline: as §2
The species named for the next data set is Rattus norvegicus. Put plainly: In vitro inhibitory activity was evaluated against rat squalence epoxidase. The format is functional. The method, boiled down: as §1
The nature of data set [5]: Compound was evaluated for area under the curve (0-8 h). The data set is classed as ADME, organism-based. On the set-up: time < 8 hr. To be noted: rat, in vivo. In outline:
as §2

Data set [6] is described as follows: Bioavailability in rat. The format is ADME, organism-based. To be noted: in vivo. In outline: as §2
Data set [7] deals with Canis familiaris. Put plainly: Compound was evaluated for artherogenic index in plasma lipoprotein cholesterol level (LDL cholesterol / HDL cholesterol) at a dose of 10 mg/kg/day. The data set is classed as ADME, organism-based, Canis lupus familiaris. As to conditions: dog, in vivo. In outline:
(§3)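 Male beagle dogs (9–11 kg, n=3) dosed orally twice daily for 28 days, at 3.2, 10 or 32 mg/kg/day. On day 14, serum lipoprotein fractions were separated by ultracentrifugation. LDL and HDL cholesterol were measured enzymatically and expressed as % change. Atherogenic index was taken as the LDL/HDL ratio.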

Data set [8] deals with Canis familiaris. As to the kind of experiment: Compound was evaluated for change in the effect of plasma lipoprotein cholesterol level (HDL) at a dose of 32 mg/kg/day. The format is ADME, organism-based, Canis lupus familiaris. As to conditions: dog, in vivo. The method, boiled down:
as §3

Data set [9] concerns Canis familiaris. As to the kind of experiment: Compound was evaluated for change in the effect of plasma lipoprotein cholesterol level (HDL) at a dose of 3.2 mg/kg/day. The format is ADME, organism-based, Canis lupus familiaris. As to conditions: dog, in vivo. The method, boiled down: as §3
Data set [10] has as its system Canis familiaris. Put plainly: Compound was evaluated for change in the effect of plasma lipoprotein cholesterol level (LDL) at a dose of 32 mg/kg/day. As to conditions: dog, in vivo. The data set is classed as ADME, organism-based, Canis lupus familiaris. The method, boiled down:
as §3

In data set [11] the test system is Canis familiaris. As to the kind of experiment: Compound was evaluated for artherogenic index in plasma lipoprotein cholesterol level (LDL cholesterol / HDL cholesterol) at a dose of 32 mg/kg/day. The format is ADME, organism-based, Canis lupus familiaris. To be noted: dog, in vivo. In outline:
as §3

In data set [12] the test system is Canis familiaris. As to the kind of experiment: Compound was evaluated for artherogenic index in plasma lipoprotein cholesterol level (LDL cholesterol / HDL cholesterol) at a dose of 3.2 mg/kg/day. As to conditions: dog, in vivo. The format is ADME, organism-based, Canis lupus familiaris. In outline: as §3
The subject of data set [13] is Canis familiaris. Put plainly: Compound was evaluated for change in the effect of plasma lipoprotein cholesterol level (LDL) at a dose of 3.2 mg/kg/day. The format is ADME, organism-based, Canis lupus familiaris. As to conditions: dog, in vivo. The method, boiled down:
as §3

For data set [14], the system named is Canis familiaris. Put plainly: Compound was evaluated for change in the effect of plasma lipoprotein cholesterol level (HDL) at a dose of 10 mg/kg/day. The data set is classed as ADME, organism-based, Canis lupus familiaris. To be noted: dog, in vivo. The method, boiled down:
as §3

Data set [15] deals with Canis familiaris. As to the kind of experiment: Compound was evaluated for change in the effect of plasma lipoprotein cholesterol level (LDL) at a dose of 10 mg/kg/day. The data set is classed as ADME, organism-based, Canis lupus familiaris. To be noted: dog, in vivo. In outline: as §3
The subject of the next data set is HepG2. Put plainly: In vitro inhibitory activity was evaluated on cholesterol biosynthesis in HepG2 cells. The data set is classed as functional, cell-based. As to conditions: Homo sapiens. In outline:
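HepG2 cells were kept overnight in 10% human lipoprotein-deficient serum, then preincubated 1 h with drug. [¹⁴C]acetate was added for 2 h. Cells were lysed and saponified with ethanolic KOH. Digitonin was added to the non-saponifiable lipids, and radioactivity of the digitonin-coprecipitable sterols was counted to give IC50.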

pIC50: −log10 of the molar value.

A word on the logP: it is a log measure of how a compound divides between an organic and an aqueous phase. Usually pIC50 stands for −log10 of the IC50, conventionally taken in molar units. As for `C=CCC(CC=C)(COc1cccc(CN(CC)C/C=C/C#CC(C)(C)C)c1)OCc1ccsc1`, the logP in data set [1] (read-out: logP) is 8.45. In the data set listed under Homo sapiens (Homo sapiens), the pIC50 was 6.80.
On to `CCN(C/C=C/C#CC(C)(C)C)Cc1cccc(OCCOCc2ccsc2)c1`, for which the logP in data set [1] (read-out: logP) turned out to be 6.6. The pIC50 in the data set listed under Canis familiaris [2] (Canis lupus familiaris) was 6.64; in the data set filed under Homo sapiens (Homo sapiens), 7.60.
Consider `CCN(C/C=C/C#CC(C)(C)C)Cc1cccc(OCC(C)(C)OC(=O)c2ccsc2)c1`, for which the lipophilicity (logP) in data set [1] (read-out: logP) came out at 7.48. Also, the negative logarithm of the IC50 (pIC50) is 6.43 in the data set listed under Canis familiaris [2] (Canis lupus familiaris) and 7.64 in the data set filed under Homo sapiens (Homo sapiens).
Consider `CCN(C/C=C/C#CC(C)(C)C)Cc1cccc(OCC(CC)(CC)OCc2ccsc2)c1`, for which the logP in [1] (read-out: logP) was determined as 8.36. Besides, the pIC50 in the data set filed under Homo sapiens (Homo sapiens) is 6.92.
By Tmax is commonly meant the time from dosing to the highest level. As a reminder, the Cmax is the maximum level reached in the sampled fluid or tissue. A word on the AUC(0-t): it is the area under the concentration-time curve up to a stated or last time point. A lower AUC(0-t) goes with low exposure. What is called bioavailability is dose-corrected exposure relative to a reference, in per cent. A high value points to much systemic uptake. `CCN(C/C=C/C#CC(C)(C)C)Cc1cccc(OCc2cc(-c3ccsc3)cs2)c1`: in [3], the Tmax turned out to be 1.67 h. This molecule showed a Cmax in data set [4] of 329 ng/mL. In addition, in data set [1] (read-out: logP), the log partition coefficient (logP) worked out at 8.19. The pIC50 is 7.44 in the data set listed under Rattus norvegicus, 7.37 in the data set listed under Canis familiaris [2] (Canis lupus familiaris) and 8.14 in the data set filed under Homo sapiens (Homo sapiens). The same molecule had an AUC(0-t) at 8 h in data set [5] of 1390 ng·h/mL. The molecule further yielded a bioavailability in data set [6] of 16.5%.
As for `CN(C/C=C/C#CC(C)(C)C)Cc1cccc(OCC(C)(C)OCc2ccsc2)c1`, the logP in data set [1] (read-out: logP) was determined as 6.78. The negative-log IC50 (pIC50) was 7.11 in the data set listed under Canis familiaris [2] (Canis lupus familiaris) and 7.96 in the data set listed under Homo sapiens (Homo sapiens).
`CCN(C/C=C/C#CC(C)(C)C)Cc1cccc(OCC(C)(C)OCc2ccsc2)c1`: the logP in data set [1] (read-out: logP) worked out at 7.3. In addition, the pIC50 was 7.47 in the data set listed under Canis familiaris [2] and 8.27 in the data set listed under Homo sapiens (Homo sapiens).
Consider `CCCN(C/C=C/C#CC(C)(C)C)Cc1cccc(OCC(C)(C)OCc2ccsc2)c1`, for which the logP in data set [1] (read-out: logP) is 7.83. Further, the pIC50 was 7.29 in the data set listed under Canis familiaris [2] (Canis lupus familiaris) and 7.51 in the data set listed under Homo sapiens (Homo sapiens).
Turning to `CCN(C/C=C/C#CC(C)(C)C)Cc1cccc(OCC(C)(C)OCc2ccsc2)c1.Cl`, the Activity is given as -38% in the data set on Canis familiaris [7], -47% with Canis familiaris [11] and -2% in the data set with Canis familiaris [12]. Further, in [3], the time to peak (Tmax) was 1.17 h. Besides, the Cmax in data set [4] was found to be 486 ng/mL. Also, in data set [1], the logP is on record as 7.3. Besides, the HDL in the data set on Canis familiaris [8] is listed as -27%; in the data set on Canis familiaris [9] it was 0%; with Canis familiaris [14], -14%. The values for the pIC50 in the data set filed under Rattus norvegicus, in the data set listed under Canis familiaris [2] and in the data set listed under Homo sapiens were 7.60, 7.85 and 8.01, respectively. The molecule also came in with an exposure AUC(0-t) at 8 h in [5] of 1870 ng·h/mL. The molecule further displayed a bioavailability in data set [6] of 32.9%. In addition, the LDL with Canis familiaris [10] was -61%; with Canis familiaris [13] it was -2%; in the data set with Canis familiaris [15] it was -47%.
`CC(C)n1c(/C=C/[C@H](O)C[C@H](O)CC(=O)O)c(-c2ccc(F)cc2)c2ccccc21` [FLUVASTATIN] had a pIC50 in the data set on HepG2 of 7.55.
The same measure, in the same setting: with `CC[C@H](C)C(=O)O[C@H]1C[C@H](O)C=C2C=C[C@H](C)[C@H](CC[C@@H](O)C[C@@H](O)CC(=O)O)[C@H]21` [PRAVASTATIN] the figure was […]; with `CCC(C)(C)C(=O)O[C@H]1C[C@@H](C)C=C2C=C[C@H](C)[C@H](CC[C@@H]3C[C@@H](O)CC(=O)O3)[C@H]21` [SIMVASTATIN], 7.40.

Values taken from ChEMBL document CHEMBL1148267, “Synthesis and biological activity of a novel squalene epoxidase inhibitor, FR194738” (Bioorg Med Chem Lett, 2004).
